Data from ChEMBL document CHEMBL4184325, “Discovery of 4,7-Diamino-5-(4-phenoxyphenyl)-6-methylene-pyrimido[5,4- b]pyrrolizines as Novel Bruton's Tyrosine Kinase Inhibitors” (J Med Chem, 2018).
One block for each compound: values may come before it.

Legend:
[1] = molecular target: Tyrosine-protein kinase BTK (Homo sapiens, UniProt Q06187); experiment: Inhibition of recombinant human BTK using Poly(Glu, Tyr) 4:1 as substrate after 1 hr by ELISA
[2] = tested on: Rattus norvegicus; experiment: Volume of distribution at steady state in rat at 1 mg/kg, iv; type: ADME, organism-based; details: in vivo
Method in brief: (§1)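 Rats were given compound at 1 mg/kg iv or 3 mg/kg po. Vehicle was DMSO, Tween 80 and normal saline. Values are the average of three determinations.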

[3] = tested on: Rattus norvegicus; experiment: Half life in rat at 1 mg/kg, iv; type: ADME, organism-based; details: in vivo
Method in brief: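 Rats given 1 mg/kg intravenously; vehicle DMSO, Tween 80, normal saline; values are the average of three determinations.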

[4] = Cmax in rat at 3 mg/kg, po; type: ADME, organism-based; parameters: dose 3 mg/kg, route oral; details: in vivo
Method in brief: (§2)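 Rats dosed orally at 3 mg/kg; vehicle DMSO, Tween 80, normal saline; values are the average of three determinations.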

[5] = Tmax in rat at 3 mg/kg, po; type: ADME, organism-based; details: in vivo; method in brief: as §1
[6] = tested on: Rattus norvegicus; experiment: AUC (0 to infinity) in rat at 3 mg/kg, po; type: ADME, organism-based; parameters: dose 3 mg/kg, time infinity, route oral; details: in vivo; method in brief: as §2
[7] = tested on: Rattus norvegicus; experiment: (§3) Oral bioavailability in rat at 3 mg/kg; type: ADME, organism-based; details: in vivo; method in brief: as §1
[8] = Drug metabolism in mouse liver microsomes assessed as (S)-4-(4-(4,7-diamino-6-methylene-7,8-dihydro-6H-pyrimido[5,4-b]pyrrolizin-5-yl)phenoxy)phenol formation after 3 hrs; type: ADME, microsome
[9] = Drug metabolism in mouse liver microsomes assessed as (S)-N-(4-amino-5-(4-(4-hydroxyphenoxy)phenyl)-6-methylene-7,8-dihydro-6H-pyrimido[5,4-b]pyrrolizin-7-yl)but-2-ynamide formation after 3 hrs; type: ADME, microsome
[10] = Drug metabolism in rat liver microsomes assessed as (S)-N-(4-amino-5-(4-(4-hydroxyphenoxy)phenyl)-6-methylene-7,8-dihydro-6H-pyrimido[5,4-b]pyrrolizin-7-yl)but-2-ynamide formation after 3 hrs; type: ADME, microsome
[11] = Drug metabolism in mouse liver microsomes assessed as (S)-N-(4-amino-6-methylene-5-(4-phenoxyphenyl)-7,8-dihydro-6H-pyrimido[5,4-b]pyrrolizin-7-yl)-4-hydroxybut-2-ynamide formation after 3 hrs; type: ADME, microsome
[12] = Drug metabolism in rat liver microsomes assessed as (S)-N-(4-amino-6-methylene-5-(4-phenoxyphenyl)-7,8-dihydro-6H-pyrimido[5,4-b]pyrrolizin-7-yl)-4-hydroxybut-2-ynamide formation after 3 hrs; type: ADME, microsome
[13] = Drug metabolism in human liver microsomes assessed as (S)-N-(4-amino-6-methylene-5-(4-phenoxyphenyl)-7,8-dihydro-6H-pyrimido[5,4-b]pyrrolizin-7-yl)-4-hydroxybut-2-ynamide formation after 3 hrs; type: ADME, microsome
[14] = Drug metabolism in rat liver microsomes assessed as (S)-N-(4-amino-5-(4-(4-hydroxyphenoxy)phenyl)-6-methylene-7,8-dihydro-6H-pyrimido[5,4-b]pyrrolizin-7-yl)-4-hydroxybut-2-ynamide formation after 3 hrs; type: ADME, microsome
[15] = Drug metabolism in human liver microsomes assessed as (S)-N-(4-amino-5-(4-(4-hydroxyphenoxy)phenyl)-6-methylene-7,8-dihydro-6H-pyrimido[5,4-b]pyrrolizin-7-yl)-4-hydroxybut-2-ynamide formation after 3 hrs; type: ADME, microsome
[16] = Drug metabolism in rat liver microsomes assessed as (S)-N-(4-amino-5-(4-hydroxyphenyl)-6-methylene-7,8-dihydro-6H-pyrimido[5,4-b]pyrrolizin-7-yl)but-2-ynamide formation after 3 hrs; type: ADME, microsome
[17] = Drug metabolism in human liver microsomes assessed as (S)-N-(4-amino-5-(4-hydroxyphenyl)-6-methylene-7,8-dihydro-6H-pyrimido[5,4-b]pyrrolizin-7-yl)but-2-ynamide formation after 3 hrs; type: ADME, microsome
[18] = Drug metabolism in human liver microsomes treated with (S)-N-(4-Amino-6-methylene-5-(4-phenoxyphenyl)-7,8-dihydro-6H-pyrimido[5,4-b]pyrrolizin-7-yl)acrylamide after 3 hrs; type: ADME, microsome
[19] = Drug metabolism in rat liver microsomes treated with (S)-N-(4-Amino-6-methylene-5-(4-phenoxyphenyl)-7,8-dihydro-6H-pyrimido[5,4-b]pyrrolizin-7-yl)acrylamide after 3 hrs; type: ADME, microsome
[20] = Drug metabolism in mouse liver microsomes treated with (S)-N-(4-Amino-6-methylene-5-(4-phenoxyphenyl)-7,8-dihydro-6H-pyrimido[5,4-b]pyrrolizin-7-yl)acrylamide after 3 hrs; type: ADME, microsome
[21] = Drug metabolism in mouse liver microsomes treated with (S)-N-(4-Amino-6-methylene-5-(4-phenoxyphenyl)-7,8-dihydro-6H-pyrimido[5,4-b]pyrrolizin-7-yl)but-2-ynamide after 3 hrs; type: ADME, microsome
[22] = Drug metabolism in rat liver microsomes treated with (S)-N-(4-Amino-6-methylene-5-(4-phenoxyphenyl)-7,8-dihydro-6H-pyrimido[5,4-b]pyrrolizin-7-yl)but-2-ynamide after 3 hrs; type: ADME, microsome
[23] = Drug metabolism in human liver microsomes treated with (S)-N-(4-Amino-6-methylene-5-(4-phenoxyphenyl)-7,8-dihydro-6H-pyrimido[5,4-b]pyrrolizin-7-yl)but-2-ynamide after 3 hrs; type: ADME, microsome
[24] = as §3; type: ADME, organism-based; details: in vivo; method in brief: as §1
[25] = tested on: TMD8; experiment: Antiproliferative activity against human TMD8 cells after 72 hrs by MTT assay; type: functional, cell-based; details: TMD8, 72 h
Method in brief: (§4)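 Cells grown in RPMI-1640 with FBS at 37 °C, 5% CO2. Seeded and grown 2 h, then treated with various concentrations in PBS solution, each in triplicate, and cultured a further 72 h. Viability read by MTT. IC50 from the Logit method, given as mean ± SD of three independent determinations.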

[26] = tested on: Ramos; experiment: Antiproliferative activity against human Ramos cells after 72 hrs by MTT assay; type: functional, cell-based; method in brief: as §4
[27] = tested on: Mus musculus; experiment: Toxicity in CB17 SCID nude mouse xenografted with human TMD8 cells assessed as change in body weight at 25 mg/kg, po qd administered for 13 consecutive days measured during compound dosing up to day 17 post dose; type: organism-based; details: in vivo
[28] = molecular target: Tyrosine-protein kinase BTK (Homo sapiens, UniProt Q06187, C481S); experiment: Inhibition of recombinant full-length N-terminal His-tagged human BTK C481S mutant expressed in baculovirus infected Sf9 insect cells using Poly(Glu, Tyr) 4:1 as substrate after 1 hr by ELISA
[29] = molecular target: Tyrosine-protein kinase Blk (Homo sapiens, UniProt P51451); experiment: Inhibition of partial length human BLK expressed in bacteria assessed as residual activity at 1 uM relative to control
Method in brief: (§5)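 KINOMEscan competition binding panel of 468 kinases with compound at 1 μM. Result is % control = (test − positive control signal)/(DMSO negative − positive control signal) × 100.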

[30] = molecular target: Receptor tyrosine-protein kinase erbB-4 (Homo sapiens, UniProt Q15303); experiment: Inhibition of partial length human ErbB4 expressed in bacteria assessed as residual activity at 1 uM relative to control; method in brief: as §5
[31] = molecular target: Dual specificity mitogen-activated protein kinase kinase; MEK1/2 (Homo sapiens) (UniProt P36507+Q02750); experiment: Inhibition of human MEK assessed as residual activity at 1 uM relative to control; type: protein assay; method in brief: as §5
Chain of Dual specificity mitogen-activated protein kinase kinase; MEK1/2 (Homo sapiens) (P36507 whole entry, looked up): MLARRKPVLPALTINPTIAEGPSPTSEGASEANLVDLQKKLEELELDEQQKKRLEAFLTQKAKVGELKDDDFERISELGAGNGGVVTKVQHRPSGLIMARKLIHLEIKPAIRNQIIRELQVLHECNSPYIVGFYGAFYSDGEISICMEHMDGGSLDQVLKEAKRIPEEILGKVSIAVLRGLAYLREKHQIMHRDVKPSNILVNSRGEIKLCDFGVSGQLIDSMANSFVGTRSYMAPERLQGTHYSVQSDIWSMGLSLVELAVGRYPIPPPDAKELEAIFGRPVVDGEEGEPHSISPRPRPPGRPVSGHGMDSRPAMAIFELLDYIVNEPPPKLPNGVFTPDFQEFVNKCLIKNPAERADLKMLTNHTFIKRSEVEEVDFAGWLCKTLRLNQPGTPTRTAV
Chain of Dual specificity mitogen-activated protein kinase kinase; MEK1/2 (Homo sapiens) (Q02750 whole entry, looked up): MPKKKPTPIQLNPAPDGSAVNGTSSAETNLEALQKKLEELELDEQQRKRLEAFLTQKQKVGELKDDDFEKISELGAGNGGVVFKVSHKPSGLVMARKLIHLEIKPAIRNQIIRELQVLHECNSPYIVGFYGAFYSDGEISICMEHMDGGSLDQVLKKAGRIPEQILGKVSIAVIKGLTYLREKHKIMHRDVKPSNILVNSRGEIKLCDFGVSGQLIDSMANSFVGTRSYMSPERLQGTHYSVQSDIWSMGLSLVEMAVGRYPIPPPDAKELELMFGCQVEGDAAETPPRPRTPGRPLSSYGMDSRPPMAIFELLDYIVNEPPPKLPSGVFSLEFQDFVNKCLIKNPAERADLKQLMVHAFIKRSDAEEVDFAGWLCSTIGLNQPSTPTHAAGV

Chain of Tyrosine-protein kinase BTK (Homo sapiens, UniProt Q06187) (Q06187 whole entry): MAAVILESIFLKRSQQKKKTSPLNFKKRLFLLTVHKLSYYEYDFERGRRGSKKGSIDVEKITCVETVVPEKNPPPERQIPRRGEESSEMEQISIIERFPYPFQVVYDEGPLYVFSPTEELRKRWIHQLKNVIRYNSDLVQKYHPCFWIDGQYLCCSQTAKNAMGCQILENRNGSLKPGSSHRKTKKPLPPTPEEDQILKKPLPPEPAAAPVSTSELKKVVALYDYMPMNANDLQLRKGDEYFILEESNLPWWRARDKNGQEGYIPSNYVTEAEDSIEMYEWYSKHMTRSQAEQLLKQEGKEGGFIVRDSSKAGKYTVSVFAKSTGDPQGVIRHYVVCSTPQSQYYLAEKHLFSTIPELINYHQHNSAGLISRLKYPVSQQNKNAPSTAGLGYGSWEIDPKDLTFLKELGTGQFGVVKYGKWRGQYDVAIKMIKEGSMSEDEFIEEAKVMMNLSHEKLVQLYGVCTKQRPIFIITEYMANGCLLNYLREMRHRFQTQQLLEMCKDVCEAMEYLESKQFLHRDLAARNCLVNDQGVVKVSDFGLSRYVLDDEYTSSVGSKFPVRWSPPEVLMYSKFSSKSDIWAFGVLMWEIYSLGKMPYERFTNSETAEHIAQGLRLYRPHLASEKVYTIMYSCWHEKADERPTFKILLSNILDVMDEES
Chain of Receptor tyrosine-protein kinase erbB-4 (Q15303 whole entry): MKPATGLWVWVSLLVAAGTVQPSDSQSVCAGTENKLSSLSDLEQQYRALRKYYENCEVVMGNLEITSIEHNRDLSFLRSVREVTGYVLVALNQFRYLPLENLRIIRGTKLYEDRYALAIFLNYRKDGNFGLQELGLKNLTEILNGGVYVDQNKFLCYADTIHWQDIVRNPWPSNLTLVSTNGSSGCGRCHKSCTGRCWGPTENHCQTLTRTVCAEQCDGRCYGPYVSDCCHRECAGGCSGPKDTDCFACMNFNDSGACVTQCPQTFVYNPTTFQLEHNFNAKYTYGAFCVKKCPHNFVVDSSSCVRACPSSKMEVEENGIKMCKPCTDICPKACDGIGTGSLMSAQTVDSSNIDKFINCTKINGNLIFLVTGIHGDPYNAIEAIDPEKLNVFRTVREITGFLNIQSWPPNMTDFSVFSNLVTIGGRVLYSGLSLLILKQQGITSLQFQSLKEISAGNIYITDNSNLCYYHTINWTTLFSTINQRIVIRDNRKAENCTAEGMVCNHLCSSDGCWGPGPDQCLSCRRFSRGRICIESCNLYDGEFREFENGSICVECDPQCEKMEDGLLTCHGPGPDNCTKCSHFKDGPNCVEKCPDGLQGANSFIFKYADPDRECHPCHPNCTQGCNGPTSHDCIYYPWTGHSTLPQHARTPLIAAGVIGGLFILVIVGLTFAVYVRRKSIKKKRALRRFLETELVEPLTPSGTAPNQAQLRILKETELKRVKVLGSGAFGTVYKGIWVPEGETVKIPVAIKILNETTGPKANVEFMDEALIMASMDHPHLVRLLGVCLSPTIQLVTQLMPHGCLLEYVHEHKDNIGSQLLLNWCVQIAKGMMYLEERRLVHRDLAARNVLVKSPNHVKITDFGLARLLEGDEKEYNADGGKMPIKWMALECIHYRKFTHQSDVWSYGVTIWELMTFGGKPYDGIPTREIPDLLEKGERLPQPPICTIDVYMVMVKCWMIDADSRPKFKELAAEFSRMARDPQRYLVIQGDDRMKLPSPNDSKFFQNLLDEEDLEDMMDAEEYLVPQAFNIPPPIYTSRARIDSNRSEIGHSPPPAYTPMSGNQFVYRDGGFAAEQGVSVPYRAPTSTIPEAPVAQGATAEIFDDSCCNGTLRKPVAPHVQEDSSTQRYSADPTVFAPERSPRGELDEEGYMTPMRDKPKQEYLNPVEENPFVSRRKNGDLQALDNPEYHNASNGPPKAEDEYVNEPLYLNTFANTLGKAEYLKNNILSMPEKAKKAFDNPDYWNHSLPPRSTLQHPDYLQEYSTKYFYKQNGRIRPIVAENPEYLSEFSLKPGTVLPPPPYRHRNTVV
Chain of Tyrosine-protein kinase BTK (Homo sapiens, UniProt Q06187, C481S) (Q06187 2-659 C481S limits assumed): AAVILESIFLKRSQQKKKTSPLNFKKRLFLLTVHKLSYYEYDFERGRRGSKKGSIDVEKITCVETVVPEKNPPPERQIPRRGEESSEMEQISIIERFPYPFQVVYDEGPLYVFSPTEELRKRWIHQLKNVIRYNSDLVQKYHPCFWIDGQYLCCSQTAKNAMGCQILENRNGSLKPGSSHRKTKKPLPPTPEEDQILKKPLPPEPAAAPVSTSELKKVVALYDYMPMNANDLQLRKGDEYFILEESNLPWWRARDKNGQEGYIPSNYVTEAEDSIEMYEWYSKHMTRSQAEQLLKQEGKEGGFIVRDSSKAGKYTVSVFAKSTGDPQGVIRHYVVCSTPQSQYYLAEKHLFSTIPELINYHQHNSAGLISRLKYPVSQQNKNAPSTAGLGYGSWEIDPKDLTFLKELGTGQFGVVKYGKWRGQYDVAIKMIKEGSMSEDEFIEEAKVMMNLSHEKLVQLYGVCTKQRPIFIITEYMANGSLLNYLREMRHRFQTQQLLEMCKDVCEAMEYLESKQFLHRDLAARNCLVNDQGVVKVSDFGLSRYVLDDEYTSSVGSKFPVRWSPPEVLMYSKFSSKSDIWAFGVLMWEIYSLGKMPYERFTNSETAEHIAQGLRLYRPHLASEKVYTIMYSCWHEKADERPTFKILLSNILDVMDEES
Chain of Tyrosine-protein kinase Blk (P51451 2-505 limits assumed): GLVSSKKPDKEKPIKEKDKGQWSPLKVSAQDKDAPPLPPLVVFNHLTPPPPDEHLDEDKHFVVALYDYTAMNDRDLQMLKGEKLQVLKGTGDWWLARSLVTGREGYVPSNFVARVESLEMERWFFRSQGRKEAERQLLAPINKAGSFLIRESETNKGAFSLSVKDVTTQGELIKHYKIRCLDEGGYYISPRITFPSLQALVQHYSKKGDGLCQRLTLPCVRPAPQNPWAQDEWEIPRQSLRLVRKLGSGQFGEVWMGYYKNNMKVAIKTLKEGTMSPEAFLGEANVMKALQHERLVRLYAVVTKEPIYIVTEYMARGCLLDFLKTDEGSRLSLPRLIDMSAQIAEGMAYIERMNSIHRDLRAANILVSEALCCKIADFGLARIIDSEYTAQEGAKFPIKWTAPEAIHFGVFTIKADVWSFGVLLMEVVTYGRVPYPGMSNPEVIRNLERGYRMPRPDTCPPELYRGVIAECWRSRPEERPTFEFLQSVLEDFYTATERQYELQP

IC50 [1]: 23.6 nM
SMILES: C=CC(=O)NCC(=O)NC1Cn2c(c(-c3ccc(Oc4ccccc4)cc3)c3c(N)ncnc32)C1=C (stereo not drawn)

IC50 [1]: 0.4 nM
Vdss [2]: 1.39 L/kg
t1/2 [3]: 32.4 min
Cmax [4]: 340 ng/mL
Tmax [5]: 15 min
AUC [6]: 557 ng·h/mL
F [7]: 35.8%
Drug metabolism [8]: Metabolite_Detected
Drug metabolism [9]: Metabolite_Detected
Drug metabolism [10]: Metabolite_Detected
Drug metabolism [11]: Metabolite_Detected
Drug metabolism [12]: Metabolite_Detected
Drug metabolism [13]: Metabolite_Detected
Drug metabolism [14]: Metabolite_Detected
Drug metabolism [15]: Metabolite_Detected
Drug metabolism [16]: Metabolite_Detected
Drug metabolism [17]: Metabolite_Detected
SMILES: C=C1c2c(-c3ccc(Oc4ccccc4)cc3)c3c(N)ncnc3n2C[C@H]1NC(=O)C#CC

IC50 [1]: 725 nM
SMILES: C=CC(=O)NCCC(=O)NC1Cn2c(c(-c3ccc(Oc4ccccc4)cc3)c3c(N)ncnc32)C1=C (stereo not drawn)

IC50 [1]: 6.1 nM
SMILES: C=CC(=O)N[C@H]1Cn2c(c(-c3ccc(Oc4ccccc4)cc3)c3c(N)ncnc32)C1=C

Drug metabolism [18]: Metabolite_Detected
Drug metabolism [19]: Metabolite_Detected
Drug metabolism [20]: Metabolite_Detected
SMILES: C=C1c2c(-c3ccc(Oc4ccccc4)cc3)c3c(N)ncnc3n2C[C@H]1NC(=O)C=CO

Drug metabolism [21]: Metabolite_Detected
Drug metabolism [22]: Metabolite_Detected
Drug metabolism [23]: Metabolite_Detected
SMILES: C=C1c2c(-c3ccc(Oc4ccccc4)cc3)c3c(N)ncnc3n2C[C@H]1NC(=O)C#CCO

IC50 [1]: 2.1 nM
SMILES: C=C1c2c(-c3ccc(Oc4ccccc4)cc3)c3c(N)ncnc3n2CC1NC(=O)C#CC (racemic)

IC50 [1]: 3.3 nM
SMILES: C=C1c2c(-c3ccc(Oc4ccccc4)cc3)c3c(N)ncnc3n2C[C@@H]1NC(=O)C#CC

IC50 [1]: 4.3 nM
SMILES: C=C1c2c(-c3ccc(Oc4ccccc4)cc3)c3c(N)ncnc3n2CC1NC(=O)/C=C/CN(C)C (stereo not drawn)

Drug metabolism [19]: Metabolite_Detected
Drug metabolism [20]: Metabolite_Detected
Drug metabolism [21]: Metabolite_Detected
SMILES: C=C1c2c(-c3ccc(Oc4ccc(O)cc4)cc3)c3c(N)ncnc3n2C[C@H]1N

Drug metabolism [18]: Metabolite_Detected
Drug metabolism [19]: Metabolite_Detected
Drug metabolism [20]: Metabolite_Detected
SMILES: C=C1c2c(-c3ccc(Oc4ccccc4)cc3)c3c(N)ncnc3n2C[C@H]1NC(=O)C(O)CO (stereo partly drawn)

IC50 [1]: 62.6 nM
SMILES: C=C1c2c(-c3ccc(Oc4ccccc4)cc3)c3c(N)ncnc3n2CC1NC(=O)CC (stereo not drawn)

IC50 [1]: 40.1 nM
SMILES: C=CC(=O)N[C@@H](C)C(=O)NC1Cn2c(c(-c3ccc(Oc4ccccc4)cc3)c3c(N)ncnc32)C1=C (stereo partly drawn)

IC50 [1]: > 1000 nM
SMILES: C=C1c2c(-c3ccc(Oc4ccccc4)cc3)c3c(N)ncnc3n2CC1N (stereo not drawn)

The next lines start with the compound.

SMILES: C=CC(=O)NC1(C(=O)NC2Cn3c(c(-c4ccc(Oc5ccccc5)cc4)c4c(N)ncnc43)C2=C)CC1 (stereo not drawn)
IC50 [1]: 23.8 nM

SMILES: C=CC(=O)N[C@@H]1Cn2c(c(-c3ccc(Oc4ccc(C(F)(F)F)cc4)cc3)c3c(N)ncnc32)C1=C
IC50 [1]: 7.4 nM

SMILES: C=CC(=O)N[C@@H]1Cn2c(c(-c3ccc(Oc4ccc(C(C)(C)C)cc4)cc3)c3c(N)ncnc32)C1=C
IC50 [1]: 3.7 nM

SMILES: C=CC(=O)N[C@@H]1Cn2c(c(-c3ccc(Oc4ccc(O)cc4)cc3)c3c(N)ncnc32)C1=C
Drug metabolism [18]: Metabolite_Detected
Drug metabolism [19]: Metabolite_Detected
Drug metabolism [20]: Metabolite_Detected

SMILES: C=C1c2c(-c3ccc(O)cc3)c3c(N)ncnc3n2C[C@H]1NC(=O)C#CC
Drug metabolism [22]: Metabolite_Detected
Drug metabolism [23]: Metabolite_Detected

SMILES: CCC(=O)NC1CCc2c(-c3ccc(Oc4ccccc4)cc3)c3c(N)ncnc3n2C1 (stereo not drawn)
IC50 [1]: 417 nM

SMILES: C=CC(=O)N[C@@H]1Cn2c(c(-c3ccc(C(=O)N[C@@H](C)c4ccccn4)cc3)c3c(N)ncnc32)C1=C
IC50 [1]: 50.4 nM

SMILES: C=C1c2c(-c3ccc(Oc4ccc(O)cc4)cc3)c3c(N)ncnc3n2C[C@H]1NC(=O)C#CCO
Drug metabolism [22]: Metabolite_Detected
Drug metabolism [23]: Metabolite_Detected

SMILES: C=CC(=O)N[C@@H]1Cn2c(c(-c3ccc(O)cc3)c3c(N)ncnc32)C1=C
Drug metabolism [18]: Metabolite_Detected
Drug metabolism [19]: Metabolite_Detected

SMILES: C=C1c2c(-c3ccc(Oc4ccc(O)cc4)cc3)c3c(N)ncnc3n2C[C@H]1NC(=O)C#CC
Drug metabolism [21]: Metabolite_Detected
Drug metabolism [22]: Metabolite_Detected
Drug metabolism [23]: Metabolite_Detected

SMILES: C=CC(=O)N[C@@H]1Cn2c(c(-c3ccc(C(=O)N[C@@H](COC)c4ccccn4)cc3)c3c(N)ncnc32)C1=C
IC50 [1]: 4.3 nM

SMILES: C=CC(=O)N[C@@H]1Cn2c(c(-c3ccc(C(=O)Nc4ccccn4)cc3)c3c(N)ncnc32)C1=C
IC50 [1]: 0.5 nM
bioavailability [24]: 8.24%
IC50 [25]: 4 nM
IC50 [26]: 14.3 µM

SMILES: C=CC(=O)N1CCC[C@@H](n2nc(-c3ccc(Oc4ccccc4)cc3)c3c(N)ncnc32)C1 [IBRUTINIB]
AUC [6]: 57 ng·h/mL
IC50 [25]: 10 nM
IC50 [26]: 0.92 µM
Activity [27]: Non-Toxic

SMILES: C=CC(=O)N[C@@H]1Cn2c(c(-c3ccc(C(=O)Nc4cc(C(F)(F)F)ccn4)cc3)c3c(N)ncnc32)C1=C
IC50 [1]: 0.8 nM

SMILES: C=CC(=O)N[C@@H]1Cn2c(c(-c3ccc(Oc4ccc(F)cc4)cc3)c3c(N)ncnc32)C1=C
IC50 [1]: 2.2 nM

SMILES: C=CC(=O)NC1Cn2c(c(-c3ccc(Oc4ccccc4)cc3)c3c(N)ncnc32)C1=C (racemic)
IC50 [1]: 2.8 nM
IC50 [28]: 464 nM
Activity [29]: < 1%
Activity [30]: < 1%
Activity [31]: < 1%

SMILES: C=CC(=O)N[C@@H]1Cn2c(c(-c3ccc(Oc4ccc(OC(F)(F)F)cc4)cc3)c3c(N)ncnc32)C1=C
IC50 [1]: 3.5 nM

SMILES: C=CC(=O)N[C@@H]1Cn2c(c(-c3ccc(C(=O)NCc4ccccn4)cc3)c3c(N)ncnc32)C1=C
IC50 [1]: 3.1 nM
